# PAFAH1B3 FP inh: blocks human PAF acetylhydrolase 1B catalytic subunit 3; Q15102; recombinant PAFAH1B3, FP-rhodamine probe, fluorescence polarization; inhibition, % at 3.39 µM; 340,000 compounds, 0.28% hits;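 active means inhibition above the screen-wide average of all tested compounds plus 3 SD, cut at about 25% in these data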
# Target sequence (Q15102 whole entry, looked up): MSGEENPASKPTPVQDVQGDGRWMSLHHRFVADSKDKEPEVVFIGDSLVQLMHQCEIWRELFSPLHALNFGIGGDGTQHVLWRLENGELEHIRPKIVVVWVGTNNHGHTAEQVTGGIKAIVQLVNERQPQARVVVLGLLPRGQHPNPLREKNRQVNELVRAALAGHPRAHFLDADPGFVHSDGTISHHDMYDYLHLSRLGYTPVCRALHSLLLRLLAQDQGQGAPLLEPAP
# ABHD4 inh: inhibitors of mouse ABHD4. Q8VD66. inhibition, % at 8.92 µM. 370,000 compounds, 0.54% hits. purified mABHD4, FP-Rh probe fluorescence polarization;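 active means inhibition exceeding the mean over every tested compound plus 3 SD, cut at about 30% in these data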
#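 Test system: mouse ABHD4 enzyme, wild type. Reagent: FP-Rh fluorescent activity-based probe, added after compound pre-incubation. Timing: pre-incubation 45 min, probe exposure 60 min, at 25 °C. Technique: FP readout, ex 525 nm / em 598 nm. Benchmarks: high control S159A mutant with DMSO, low control median of compound wells.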
# PAFAH2 inh: inhibitors of human PAFAH2. recombinant PAFAH2, FP-rhodamine activity probe, fluorescence polarization. inhibition, % at 3.39 µM. 340,000 compounds, 0.99% hits. AID 492956;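 active means inhibition above the mean over all tested compounds plus 3 SD, cut at about 30% in these data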;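 further: inhibitors block probe labeling of enzyme so polarization drops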
# pPAFAH inh: inhibitors of human plasma PAF acetylhydrolase (pPAFAH) | recombinant pPAFAH, FP-rhodamine probe fluorescence polarization | inhibition, % at 3.39 µM | 330,000 compounds, 1.5% hits | AID 463082;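 active means inhibition above the mean inhibition across the screen plus 3 SD, cut at about 25% in these data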;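 further: inhibitors block binding of the rhodamine activity-based probe so polarization drops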
# HTRA1 inh: blocks human HTRA1 serine peptidase. inhibition, % at 5.96 µM. recombinant HTRA1, FP-rhodamine activity-based probe, fluorescence polarization. 340,000 compounds, 0.5% hits; in the data active means inhibition above about 36%
# PAFAH1B2 FP inh: blocks human PAF acetylhydrolase 1b catalytic subunit 2. P68402. recombinant PAFAH1B2, FP-rhodamine activity probe, fluorescence polarization. inhibition, % at 3.39 µM. 340,000 compounds, 1.2% hits;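 active means inhibition above the mean of all tested compounds plus 3 SD, cut at about 24% in these data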
# Target sequence (P68402 whole entry, looked up): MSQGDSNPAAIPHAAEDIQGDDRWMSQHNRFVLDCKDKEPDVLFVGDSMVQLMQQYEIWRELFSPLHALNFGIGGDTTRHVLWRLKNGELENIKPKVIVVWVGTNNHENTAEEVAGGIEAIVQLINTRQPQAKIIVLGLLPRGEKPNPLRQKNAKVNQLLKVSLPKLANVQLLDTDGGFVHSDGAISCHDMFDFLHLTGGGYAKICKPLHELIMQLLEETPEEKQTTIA
# A number is an active result; i = inactive; nt = no result given. Hits are enriched below; roughly 2.8% of the tested compounds scored in any of these assays.
SMILES,PAFAH1B3 FP inh,ABHD4 inh,PAFAH2 inh,pPAFAH inh,HTRA1 inh,PAFAH1B2 FP inh
COC(C/C=C\C(=O)COCc1ccccc1)OC,nt,nt,nt,25,nt,nt
COC1=C/C(=C/c2c(N)n3nc(-c4ccc(C)cc4)sc3nc2=O)C=CC1=O,i,i,i,nt,i,28
CC1(C)CC(=O)C=C(Nc2ccccc2NC(=O)c2cc(Cl)ccc2F)C1,nt,i,nt,nt,nt,nt
CCOc1ccc(NS(=O)(=O)c2ccc3c(c2)N(C(C)=O)CCS3)cc1,i,i,i,32,i,i
CCN1C(=O)[C@H]2[C@@H](c3ccc(SC4CCCCC4)cc3)N3CCCC[C@@]3(C(=O)OC)[C@H]2C1=O,i,i,i,i,i,i
CC(C)NCC#CCOc1ccc(Cl)cc1,i,i,i,i,i,29.5
COc1ccc(-c2cc(-c3nnc(SCC(=O)Nc4ccc(-c5nc6ccc(C)cc6s5)cc4)n3N)[nH]n2)cc1,nt,i,nt,nt,nt,nt
O=C(COc1ccc(Cl)cc1)NC1=NN(c2ccccc2)C(=O)C1,i,i,i,i,i,67.5
O=C(COC(=O)c1ccccc1O)Nc1cc(S(=O)(=O)N2CCCCCC2)ccc1Cl,i,i,i,i,i,i
CC(C)=CCC/C(C)=C/CNCC(=O)N1c2ccccc2[C@]2(C)C[C@@H]3C(=O)N(C/C=C(\C)CCC=C(C)C)CC(=O)N3[C@H]12,nt,i,nt,nt,nt,nt
Fc1ccc(-n2cc(-c3ccccc3)c3c(=S)nc[nH]c32)cc1,i,i,i,30,i,i
C=CCN(c1ccccc1)S(=O)(=O)c1cccc(C(=O)Nc2nnc(SCC)s2)c1,i,i,i,34,i,i
COC(CNC(=O)[C@H](Cc1ccccc1)NC1(C(=O)NC2CCCCC2)CCC1)OC,nt,i,nt,nt,nt,nt
O=C(O/N=C1/CCCc2occc21)c1ccccc1,i,i,i,i,i,i
CCC(=O)Nc1ccccc1C(=O)N1CCOCC1,i,i,i,i,i,i
O=C(CC1CC2CCC1C2)OCC(=O)c1c[nH]c2ccccc12 (configuration not stated),i,i,i,i,i,i
COc1ccccc1C(CNC(=O)c1cccc(S(=O)(=O)Nc2ccc(C)cc2)c1)N1CCCC1 (configuration not stated),i,i,i,31,i,i
CC(C)(C)c1ccc(C(=O)NCCC(=O)NNC(=O)COc2ccccc2F)cc1,i,i,i,i,i,25
COc1ccc(-c2noc(CSc3nnc(CCc4ccccc4)n3-c3ccccc3)n2)cc1OC,i,i,i,i,i,i
O=C(O)CSc1cc(NS(=O)(=O)c2ccc(Cl)cc2)c2ccccc2c1O,52.5,39.2,35.6,i,i,51.3
Cc1ccccc1Cn1cc(CN2[C@H](C)COc3cc(Br)ccc3S2(=O)=O)nn1,nt,i,nt,nt,nt,nt
O=C(O)c1cccc(-c2ccc(/C=c3/sc4nc5ccccc5n4c3=O)o2)c1,26.0,i,i,26.2,i,i
CCN(CC)CCn1c(SCC(=O)Nc2ccc3c(c2)CCC3)nc2ccccc2c1=O,i,i,i,i,i,25
COc1ccc(S[C@]2(C(=O)N3CCN(C(C)=O)CC3)CC(=O)N(C(=O)/C=C/c3ccccc3)[C@@H]2c2ccc(OC)cc2)cc1,nt,i,nt,nt,nt,nt
CN(C)C=NC(=O)c1[nH]c2ccc(Cl)cc2c1-c1ccccc1,i,i,i,29,i,i
SMILES,PAFAH1B3 FP inh,ABHD4 inh,PAFAH2 inh,pPAFAH inh,HTRA1 inh,PAFAH1B2 FP inh
COc1ccccc1NC(=O)COC(=O)C1CC1,i,i,i,i,i,i
Cc1ccc(-c2noc(CSc3nnc(Cc4ccccc4)n3-c3ccc(Cl)cc3)n2)cc1,i,i,i,25,i,i
Cc1nc2c(C(=O)NCCC3=CCCCC3)c[nH]n2c(=O)c1Cl,i,i,i,28,i,i
CC1CCN(S(=O)(=O)c2ccc3c(c2)oc(=O)n3C)CC1,i,i,i,i,i,25
Cc1cc(C)c(S(=O)(=O)Nc2cc(SCC(=O)O)c(O)c3ccccc23)cc1C,nt,nt,nt,i,nt,nt
CCN1C(=O)c2cccc3c(S(=O)(=O)Nc4ccccc4)ccc1c23,i,nt,i,25,i,i
O=C(COC(=O)c1ncc(Cl)c(Cl)c1Cl)Nc1ccccc1OC(F)F,i,i,i,25,i,i
C[C@@H]1[C@@H](O)C[C@@]2(C[C@H](O)c3cc(Cl)cc(Cl)c3O2)O[C@H]1c1ccccc1Cl,nt,i,nt,nt,nt,nt
O=c1cc(-c2ccccc2)nc(SCc2ccc(Cl)cc2)[nH]1,i,i,i,i,i,24.3
Nc1ncnc(N)c1N=Nc1ccccc1,i,i,i,nt,i,i
Cc1ccccc1NC(=O)CSc1nnc(-c2cc(-c3ccccc3)n[nH]2)n1N,nt,i,nt,nt,nt,nt
O=C(Nc1ccc(S(=O)(=O)Nc2ncccn2)cc1)C12CC3CC(CC(Cl)(C3)C1)C2,i,i,i,i,i,30
O=C(c1cccc(F)c1)N(Cc1ccccn1)CC1CCCO1 (configuration not stated),nt,i,nt,nt,nt,nt
Cc1cc(F)ccc1NC(=O)c1ccc(NS(=O)(=O)c2cc(C(C)(C)C)ccc2C)cc1,i,i,i,25.1,i,i
O=C(c1cc(-c2ccco2)on1)N1CCCc2ccccc21,i,i,i,25,i,i
S=c1[nH]nc(-c2ccco2)n1/N=C/c1ccc(Cl)cc1Cl,i,i,i,31,i,i
C[C@H](O)[C@@H]1CN2CCc3ccc(-c4ccc5c(c4)OCO5)cc3[C@@H]2C[C@@H]1N(C)CC1CCCCC1,nt,i,nt,nt,nt,nt
O=C(NCCc1ccc(Cl)cc1)C(=O)c1c[nH]c2ccccc12,i,i,i,i,i,27.5
COc1ccccc1C(=O)NC1CCCCN(Cc2ccc(Cl)cc2)C1=O (configuration not stated),nt,i,nt,nt,nt,nt
C[C@H]1[C@@H](OC(=O)NCc2ccc(Cl)cc2)CC[C@@]23CCCN2C(=O)CCC[C@@H]13,nt,i,nt,nt,nt,nt
CCN(c1ccccc1)S(=O)(=O)c1ccc(Cl)c(NC(=O)COC(=O)c2cc(O)c3ccccc3c2O)c1,nt,nt,nt,i,nt,nt
CCCCOC(=O)CCN1C(=O)/C(=C/c2ccccc2)SC1=S,nt,i,nt,nt,nt,nt
Oc1c(CN2CCc3ccccc3C2)cc(Cl)c2cccnc12,i,nt,i,i,69.3,i
CN(C)c1cccc(/C=C2\CC3(OC(=O)c4ccc(Cl)cc4)CCCN2C3)c1 (configuration not stated),nt,i,nt,nt,nt,nt
Oc1ccc(CN2CCN(Cc3ccccc3)CC2)c2cccnc12,i,i,i,i,i,i
CC(C)CC(C(=O)Nc1oc(-c2ccco2)c(-c2ccco2)c1C#N)N1C(=O)c2ccccc2C1=O (configuration not stated),i,i,i,32,i,i
CN(Cc1nccs1)C(=O)C1CCC(=O)N(Cc2ccccc2F)C1 (configuration not stated),i,i,i,i,i,i
O=C(COC(=O)Cc1ccsc1)NC1CCCCCC1,i,i,i,29.7,i,i

# Screens as filed in PubChem BioAssay.
